This note sets out measurements from publication PMC5889851 (ACS chemical biology, 2018).

Data set [1] relates to HEK293 cells overexpressing SIRT2. In words: Cellular NAD+ measurement. As to conditions: 40 nM, 6 h, vs control cells. It is filed as cell-based, human. The gist of the method: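 SIRT2-overexpressing HEK293 cells got 0 or 40 nM NAMPT inhibitor for 6 h, then were harvested, rinsed and resuspended in fresh medium. Pellets were extracted with ice-cold 7% perchloric acid through three vortex (30 s) and ice sonication (5 min) cycles. Extracts were centrifuged 3 min at RT, and supernatant was neutralised to pH 7 with NaOH and phosphate buffer. NAD⁺ was quantified by cycling assay.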

Data set [2] concerns the target T1, SIRT2 in SIRT2 overexpressing HEK293 cells (Homo sapiens, UniProt Q8IXJ6).
T1 sequence (Q8IXJ6 1-389): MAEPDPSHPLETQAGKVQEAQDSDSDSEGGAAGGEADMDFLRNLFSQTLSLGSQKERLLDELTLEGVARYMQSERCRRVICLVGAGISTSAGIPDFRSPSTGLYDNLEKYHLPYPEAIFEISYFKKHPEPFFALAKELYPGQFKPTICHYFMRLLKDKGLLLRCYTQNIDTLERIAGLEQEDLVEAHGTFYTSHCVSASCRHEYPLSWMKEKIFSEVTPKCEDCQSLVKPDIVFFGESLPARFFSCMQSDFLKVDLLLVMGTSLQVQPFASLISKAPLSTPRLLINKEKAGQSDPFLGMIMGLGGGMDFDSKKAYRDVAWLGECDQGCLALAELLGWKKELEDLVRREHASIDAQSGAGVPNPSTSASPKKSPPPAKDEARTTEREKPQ
In words: In situ labeling of SIRT2 with activity-based probe. The class given is cell-based. As to conditions: cells treated with FK866 6 h, then 10 μM probe 1; compared to control cells. The gist of the method: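 SIRT2-overexpressing HEK293 cells were treated with or without NAMPT inhibitor for 6 h, rinsed three times, and given fresh medium with 10 μM probe. Live cells were irradiated at 365 nm on ice for 1 h, then harvested and lysed. Lysate was click-conjugated to azide-fluor 545, resolved by SDS-PAGE and scanned for fluorescence. SIRT2 protein level was checked by Western blot.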

A further data set has as its system HEK293 cells. In words: Viability testing using trypan blue. The class given is cell-based, human. As to conditions: 40 nM, 6 h. The gist of the method:
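HEK293 cells received 0 or 40 nM NAMPT inhibitor for 6 h, then were harvested, rinsed and resuspended in fresh medium. An aliquot of the suspension was scored for viability by trypan blue exclusion.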

With `O=C(/C=C/c1cccnc1)NCCCCC1CCN(C(=O)c2ccccc2)CC1` [FK866], the “NAD+ depletion” value in data set [1] worked out at 60%. The “in situ labeling intensity of SIRT2 by probe 1” value in data set [2] is on record as “decreased labeling intensity”. Moreover, the loss of viability entry with HEK293 cells was “negligible loss of viability”.
